Laboratory results taken from ChEMBL document CHEMBL4033606, “Ulapualides C-E Isolated from a Hawaiian Hexabranchus sanguineus Egg Mass” (J Nat Prod, 2017).
Active and inactive are the calls of the source. The calls are words filed in the database; no cut-off is given here.

Columns and labels:
DU-145 = experiment: Cytotoxicity against human DU145 cells incubated for 72 hrs by CyQuant NF cell proliferation assay; assay type: functional, cell-based; conditions: DU-145, 72 h
Procedure, shortened: (§1)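 Cells seeded at 4,000 per well and treated 20 h later with serially diluted compounds for 72 h at 37 °C, 5% CO2. Medium containing penicillin 100 U/mL and streptomycin 100 μg/mL. Medium then replaced with CyQuant NF dye-binding solution for 60 min at 37 °C and fluorescence read on a plate reader. Triplicates in two independent trials. IC50 reported. In the second trial, sample concentration was set by colorimetry against a standard curve.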

MDA-MB-231 = experiment: Cytotoxicity against human MDA-MB-231 cells incubated for 72 hrs by CyQuant NF cell proliferation assay; assay type: functional, cell-based; conditions: MDA-MB-231, 72 h; procedure, shortened: as §1
A549 = experiment: Cytotoxicity against human A549 cells incubated for 72 hrs by CyQuant NF cell proliferation assay; assay type: functional, cell-based; conditions: A549, 72 h; procedure, shortened: as §1
[1] = biological target: Beta-secretase 1 (Homo sapiens) (UniProt P56817); experiment: Inhibition of BACE1 (unknown origin) up to 30 uM
Beta-secretase 1 (Homo sapiens), sequence (P56817 whole entry): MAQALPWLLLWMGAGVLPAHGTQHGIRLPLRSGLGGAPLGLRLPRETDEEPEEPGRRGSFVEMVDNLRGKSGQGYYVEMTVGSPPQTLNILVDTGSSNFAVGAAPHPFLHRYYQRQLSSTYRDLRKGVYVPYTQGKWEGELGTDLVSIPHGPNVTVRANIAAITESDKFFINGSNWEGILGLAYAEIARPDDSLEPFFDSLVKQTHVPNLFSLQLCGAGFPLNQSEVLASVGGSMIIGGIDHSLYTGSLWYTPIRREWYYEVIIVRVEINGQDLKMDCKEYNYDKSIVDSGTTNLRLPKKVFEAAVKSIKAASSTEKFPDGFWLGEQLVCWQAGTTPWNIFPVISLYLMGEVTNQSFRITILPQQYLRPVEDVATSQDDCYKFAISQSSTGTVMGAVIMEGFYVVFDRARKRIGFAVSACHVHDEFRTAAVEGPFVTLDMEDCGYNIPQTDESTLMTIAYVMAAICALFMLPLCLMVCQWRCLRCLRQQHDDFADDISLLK

| Structure (SMILES) | IC50 (DU-145) [nM] | IC50 (MDA-MB-231) [nM] | IC50 (A549) [nM] | inhibition [1] |
| --- | --- | --- | --- | --- |
| COC(CC1OC(=O)CC(O)CCCC(=O)CC(C)c2coc(n2)-c2coc(n2)-c2coc(n2)/C=C/CC(OC)C1C)C(C)CCC(O)C(C)C(OC(C)=O)C(C)/C=C/N(C)C=O (stereo unspecified) | 760 to 850 | 580 to 760 | 600 to 680 | – |
| COCC(OC)C(=O)OC(CCC(C)C(CC1OC(=O)CC(O)CCCC(=O)CC(C)c2coc(n2)-c2coc(n2)-c2coc(n2)/C=C/CC(OC)C1C)OC)C(C)C(OC(C)=O)C(C)/C=C/N(C)C=O (stereo unspecified) | 280 to 340 | 290 | 260 to 330 | inactive |
| CO[C@H]1C/C=C/c2nc(co2)-c2nc(co2)-c2nc(co2)[C@@H](C)CC(=O)CCC[C@H](O)CC(=O)O[C@@H](C[C@H](OC)[C@@H](C)CCC(=O)[C@H](C)[C@H](OC(C)=O)[C@H](C)/C=C/N(C)C=O)[C@@H]1C | 250 to 260 | 230 to 250 | 280 to 290 | inactive |
